Experimental data as given in ChEMBL document CHEMBL3784928, “Development and Characterization of Novel and Selective Inhibitors of Cytochrome P450 CYP26A1, the Human Liver Retinoic Acid Hydroxylase” (J Med Chem, 2016).
The source made the active and inactive calls. No cut-off for these calls is given here.

What was measured:
Cytochrome P450 26A1 [1] = target: T1, Cytochrome P450 26A1 (Homo sapiens, UniProt O43174)
T1 sequence (O43174 whole entry): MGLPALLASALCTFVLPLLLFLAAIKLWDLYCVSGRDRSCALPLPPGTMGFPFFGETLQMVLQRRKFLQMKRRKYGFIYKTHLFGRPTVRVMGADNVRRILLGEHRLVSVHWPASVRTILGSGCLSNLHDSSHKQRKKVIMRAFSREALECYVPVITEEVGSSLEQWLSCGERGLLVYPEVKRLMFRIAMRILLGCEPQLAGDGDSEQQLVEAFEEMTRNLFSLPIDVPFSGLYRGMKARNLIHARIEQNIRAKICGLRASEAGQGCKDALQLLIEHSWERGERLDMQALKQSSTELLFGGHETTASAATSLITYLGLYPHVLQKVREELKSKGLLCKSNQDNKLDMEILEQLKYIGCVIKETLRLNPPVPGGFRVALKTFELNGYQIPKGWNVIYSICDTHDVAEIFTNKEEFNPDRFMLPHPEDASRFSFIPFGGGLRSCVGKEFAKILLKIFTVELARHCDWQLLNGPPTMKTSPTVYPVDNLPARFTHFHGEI

Cytochrome P450 26B1 [2] = target: T2, Cytochrome P450 26B1 (Homo sapiens, UniProt Q9NR63)
T2 sequence (Q9NR63 whole entry): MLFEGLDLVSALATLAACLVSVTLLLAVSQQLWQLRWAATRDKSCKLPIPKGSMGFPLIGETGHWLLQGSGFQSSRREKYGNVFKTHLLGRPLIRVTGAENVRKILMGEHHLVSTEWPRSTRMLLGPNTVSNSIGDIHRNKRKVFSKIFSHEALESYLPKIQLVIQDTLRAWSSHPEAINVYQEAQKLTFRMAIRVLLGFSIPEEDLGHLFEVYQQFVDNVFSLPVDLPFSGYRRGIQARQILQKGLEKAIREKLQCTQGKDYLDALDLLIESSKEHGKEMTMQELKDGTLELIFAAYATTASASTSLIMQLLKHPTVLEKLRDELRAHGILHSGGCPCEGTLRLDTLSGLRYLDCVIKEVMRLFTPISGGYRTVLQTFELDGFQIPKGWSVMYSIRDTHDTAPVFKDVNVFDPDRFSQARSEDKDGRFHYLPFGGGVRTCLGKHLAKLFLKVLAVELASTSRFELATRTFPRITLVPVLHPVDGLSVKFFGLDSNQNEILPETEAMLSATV

[3] = target: T3, Retinoic acid receptor (Homo sapiens) (UniProt P13631+P10826+P10276); experiment: Activation of RAR in human HepG2 cells assessed as upregulation of CYP26A1 mRNA expression at 1 uM after 24 hrs by RT-PCR method; assay type: cell-based
T3 sequence (P10826 whole entry, looked up, one chain of several): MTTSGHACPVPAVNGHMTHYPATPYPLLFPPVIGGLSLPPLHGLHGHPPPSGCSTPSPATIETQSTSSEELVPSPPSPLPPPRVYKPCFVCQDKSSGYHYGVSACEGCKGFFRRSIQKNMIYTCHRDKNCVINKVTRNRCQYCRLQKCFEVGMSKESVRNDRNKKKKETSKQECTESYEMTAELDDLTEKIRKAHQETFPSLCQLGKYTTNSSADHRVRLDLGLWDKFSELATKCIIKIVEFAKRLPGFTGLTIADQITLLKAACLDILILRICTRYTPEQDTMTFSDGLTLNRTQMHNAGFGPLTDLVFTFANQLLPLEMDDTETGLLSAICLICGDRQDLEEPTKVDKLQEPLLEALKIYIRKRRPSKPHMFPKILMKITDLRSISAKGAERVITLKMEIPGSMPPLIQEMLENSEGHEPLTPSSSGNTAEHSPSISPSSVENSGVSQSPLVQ
T3 sequence (P13631 whole entry, looked up, one chain of several): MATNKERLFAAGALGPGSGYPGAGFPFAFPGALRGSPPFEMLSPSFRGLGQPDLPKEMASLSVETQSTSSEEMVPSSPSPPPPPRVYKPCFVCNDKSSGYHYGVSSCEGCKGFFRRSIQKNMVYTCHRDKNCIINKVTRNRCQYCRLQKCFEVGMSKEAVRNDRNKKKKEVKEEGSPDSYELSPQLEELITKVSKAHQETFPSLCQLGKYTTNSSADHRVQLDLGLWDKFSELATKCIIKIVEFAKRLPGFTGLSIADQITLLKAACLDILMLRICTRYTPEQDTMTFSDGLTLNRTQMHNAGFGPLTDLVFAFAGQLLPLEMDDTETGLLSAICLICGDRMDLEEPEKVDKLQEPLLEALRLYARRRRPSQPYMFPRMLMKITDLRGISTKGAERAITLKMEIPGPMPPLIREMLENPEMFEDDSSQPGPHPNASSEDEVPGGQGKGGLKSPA
Procedure, shortened: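 HepG2 cells kept in DMEM with 10% FBS at 37 °C under 5% CO2. Plated and left to adhere 24 h, then exposed 24 h to 1 μM compound in 0.1% DMSO, with 0.1% DMSO as vehicle control. Triplicate wells. TRI reagent mRNA extraction, cDNA from 1 μg mRNA. CYP26A1 measured by TaqMan RT-PCR multiplexed with GAPDH as housekeeping gene. Fold-difference calculated by the CT method.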

Cytochrome P450 26A1 [4] = target: T1, Cytochrome P450 26A1; experiment: Inhibition of CYP26A1-mediated atRA metabolism in human HepG2 cells assessed as atRA level in cell media at 1 uM after 24 hrs by LC/MS-MS analysis (reference value: 0.49 +/- 0.33 nM); assay type: cell-based; settings: hepg2, 24 h
[5] = target: T4, Retinoic acid receptor alpha (Homo sapiens) (UniProt P10276); experiment: Activation of human RARalpha at 1 uM by luciferase reporter gene assay
T4 sequence (whole entry): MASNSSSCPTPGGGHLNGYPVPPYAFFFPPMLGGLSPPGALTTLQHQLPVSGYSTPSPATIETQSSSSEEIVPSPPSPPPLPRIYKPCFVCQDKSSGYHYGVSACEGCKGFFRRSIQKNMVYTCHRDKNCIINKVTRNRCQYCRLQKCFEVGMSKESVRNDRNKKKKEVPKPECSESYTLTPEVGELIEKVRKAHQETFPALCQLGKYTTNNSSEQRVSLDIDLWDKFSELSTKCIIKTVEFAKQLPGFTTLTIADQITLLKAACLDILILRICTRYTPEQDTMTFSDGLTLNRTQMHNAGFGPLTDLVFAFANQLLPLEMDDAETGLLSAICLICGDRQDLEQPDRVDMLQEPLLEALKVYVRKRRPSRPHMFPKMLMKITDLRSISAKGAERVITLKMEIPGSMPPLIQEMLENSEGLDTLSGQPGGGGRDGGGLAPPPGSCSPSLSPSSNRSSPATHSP

[6] = target: T3, Retinoic acid receptor (Homo sapiens); experiment: Activation of RAR in human HepG2 cells assessed as upregulation of RARbeta mRNA expression at 1 uM after 24 hrs by RT-PCR method; assay type: cell-based
Procedure, shortened: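 HepG2 cells in DMEM with 10% FBS, 37 °C, 5% CO2, plated 24 h before dosing. Treated 24 h in 2 mL medium at 1 μM in 0.1% DMSO, alongside a 0.1% DMSO vehicle; triplicates. RNA isolated with TRI reagent and cDNA made from 1 μg. TaqMan RT-PCR multiplexed with GAPDH as housekeeping gene; fold change by the C_T method.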

[7] = Activation of human RARbeta at 1 uM by luciferase reporter gene assay
CYP3A4 = CYP3A4 (Homo sapiens, UniProt P08684); experiment: Inhibition of CYP3A4 in human liver microsomes upto 100 uM using midazolam as substrate by LC-MS/MS analysis in presence of NADPH; assay type: ADME; settings: probe midazolam, read-out: Imax
Chain of CYP3A4 (P08684 whole entry): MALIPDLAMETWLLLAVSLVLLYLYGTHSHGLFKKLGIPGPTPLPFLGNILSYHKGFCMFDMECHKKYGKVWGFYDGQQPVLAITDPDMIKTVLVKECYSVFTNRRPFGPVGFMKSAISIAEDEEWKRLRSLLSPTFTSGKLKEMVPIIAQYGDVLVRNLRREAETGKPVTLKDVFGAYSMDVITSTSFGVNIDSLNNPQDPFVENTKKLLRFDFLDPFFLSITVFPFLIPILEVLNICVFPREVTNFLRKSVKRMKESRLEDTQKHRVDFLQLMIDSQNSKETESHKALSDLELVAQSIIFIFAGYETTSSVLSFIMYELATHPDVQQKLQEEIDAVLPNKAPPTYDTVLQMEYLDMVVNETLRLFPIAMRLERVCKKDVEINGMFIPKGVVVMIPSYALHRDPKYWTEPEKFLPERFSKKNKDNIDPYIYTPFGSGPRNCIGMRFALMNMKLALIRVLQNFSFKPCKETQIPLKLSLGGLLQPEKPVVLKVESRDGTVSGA
Procedure, shortened: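 Human liver microsomes incubated with midazolam as the CYP3A4-selective substrate plus inhibitor in 100 mM potassium phosphate buffer. Reaction started with NADPH and quenched with ice-cold acetonitrile. Product formation measured by LC-MS/MS.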

Cytochrome P450 3A4 = Cytochrome P450 3A4 (Homo sapiens, UniProt P08684)
Chain of Cytochrome P450 3A4 (P08684 whole entry): as above

CYP2D6 = CYP2D6 (Homo sapiens, UniProt P10635); experiment: in vitro; settings: human liver microsomes, probe dextromethorphan
Chain of CYP2D6 (P10635 whole entry): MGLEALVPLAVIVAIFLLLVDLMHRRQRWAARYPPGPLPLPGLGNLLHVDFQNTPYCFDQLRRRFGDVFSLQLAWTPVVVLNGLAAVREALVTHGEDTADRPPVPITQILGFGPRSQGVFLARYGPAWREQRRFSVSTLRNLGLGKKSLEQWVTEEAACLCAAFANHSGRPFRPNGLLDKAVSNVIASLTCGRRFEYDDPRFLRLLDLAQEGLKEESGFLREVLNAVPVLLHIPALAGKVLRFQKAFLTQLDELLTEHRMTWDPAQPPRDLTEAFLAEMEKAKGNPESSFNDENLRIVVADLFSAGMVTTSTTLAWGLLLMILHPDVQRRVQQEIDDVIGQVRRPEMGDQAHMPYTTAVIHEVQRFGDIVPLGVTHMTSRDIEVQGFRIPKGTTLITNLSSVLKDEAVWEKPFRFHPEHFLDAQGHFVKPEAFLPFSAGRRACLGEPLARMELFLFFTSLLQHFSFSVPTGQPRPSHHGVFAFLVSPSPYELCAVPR

Homo sapiens = organism: Homo sapiens; experiment: Selectivity ratio of IC50 for microsomal fraction of human CYP26B1 to IC50 for microsomal fraction of human CYP26A1
Cytochrome P450 26B1 [8] = target: T2, Cytochrome P450 26B1; experiment: Inhibition of microsomal fraction of human CYP26B1 expressed in Sf9 cells using 9-cis-RA as substrate at 20 uM preincubated for 5 mins followed by NADPH addition measured after 5 mins by HPLC analysis in presence of rat P450 reductase
Procedure, shortened: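 Sf9 microsomes expressing CYP26B1, 5 pmol, preincubated 10 min at room temperature with 10 pmol E. coli-expressed rat P450 reductase. […] Preincubated 5 min at 37 °C, started with 1 mM NADPH (final), run 5 min. 9-cis-4-OH-RA measured by HPLC; activity expressed relative to solvent control.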

Structure (SMILES) | IC50 (Cytochrome P450 26A1 [1]) [µM] | IC50 (Cytochrome P450 26B1 [2]) [µM] | further results
CC1(C)CCC(C)(C)c2cc(S(=O)(=O)c3ccc(CCC(=O)O)cc3)ccc21 | > 5 | 6.2 | –
CC1(C)CCC(C)(C)c2cc(C3(c4ccc(CCC(=O)O)cc4)OCCO3)ccc21 | – | – | Activity [3]: inactive; Activity (Cytochrome P450 26A1 [4]): 0.27 nM; Activity [5]: inactive; Activity [6]: inactive; Activity [7]: inactive; Emax (CYP3A4): 40%
CC1(C)CCC(C)(C)c2cc(C3(c4ccc(/C=C/C(=O)O)cc4)OCCO3)ccc21 | – | – | Activity [3]: inactive; IC50 (Cytochrome P450 3A4): 30 µM; Activity (Cytochrome P450 26A1 [4]): 1.09 nM; Activity [5]: inactive; inhibition at 10 µM (CYP2D6): 49%; Activity [6]: inactive
CC1(C)CCC(C)(C)c2cc(S(=O)(=O)c3cccc(CC(=O)O)c3)ccc21 | > 5 | > 5 | –
CC1(C)CCC(C)(C)c2cc(C(=O)c3ccc(C(=O)O)cc3)ccc21 | > 25 | > 25 | –
CC1(C)CCC(C)(C)c2cc(Cc3ccc(CCC(=O)O)cc3)ccc21 | 1.66 | 1.7 | –
CC1(C)CCC(C)(C)c2cc(C3(c4ccc5cc(C(=O)O)ccc5c4)OCCO3)ccc21 | – | – | Ratio IC50 (Homo sapiens): 10
CC1(C)CCC(C)(C)c2cc(S(=O)(=O)c3ccc(CC(=O)O)cc3)ccc21 | > 5 | > 5 | –
CC1(C)CCC(C)(C)c2cc(C3(c4ccc(C(=O)O)cc4)OCCO3)ccc21 | – | – | inhibition at 20 µM (Cytochrome P450 26B1 [8]): 59%
CC1(C)CCC(C)(C)c2cc(/C(COc3ccc(C(=O)O)cc3)=N/O)ccc21 | 3.5 | 1.4 | –
CC1(C)CCC(C)(C)c2cc(C(O)COc3ccc(C(=O)O)cc3)ccc21 (stereo unspecified) | 2.8 | 1.4 | –
CC1(C)CCC(C)(C)c2cc(C(=O)COc3ccc(C(=O)O)cc3)ccc21 | 4 | 0.93 | –
CC1(C)CCC(C)(C)c2cc(C3(c4ccc5cc(C(=O)O)ccc5c4)SCCS3)ccc21 | 0.06 | – | –
CC1(C)CCC(C)(C)c2cc(Sc3ccc(CC(=O)O)cc3)ccc21 | 10.6 | > 5 | –
C=C(c1ccc(C(=O)O)cc1)c1cc2c(cc1C)C(C)(C)CCC2(C)C [BEXAROTENE] | 13.5 | 5.9 | –
CC1(C)CCC(C)(C)c2cc(C3(c4ccc(C(=O)O)cc4)SCCS3)ccc21 | 1.3 | – | –
CC1(C)CCC(C)(C)c2cc(Sc3cccc(CC(=O)O)c3)ccc21 | > 5 | > 5 | –
CC1(C)CCC(C)(C)c2cc(C3(c4ccc(/C=C/C(=O)O)cc4)SCCS3)ccc21 | > 10 | – | –
CC1(C)CCC(C)(C)c2cc(C(=O)c3ccc(CCC(=O)O)cc3)ccc21 | > 5 | > 5 | –
CC1(C)CCC(C)(C)c2cc(C(=O)c3ccc(/C=C/C(=O)O)cc3)ccc21 | 4.7 | > 5 | –
CC1(C)CCC(C)(C)c2cc(C3(c4ccc(CCC(=O)O)cc4)SCCS3)ccc21 | – | – | Activity [3]: inactive; Activity [5]: inactive; Activity [6]: inactive
